Compounds with a hit are over-represented: about 1.6% of the library has one in this group of screens.
Mdm2 ligase inh: Mdm2 E3 ligase (human) inhibition | cell-based MDM2 ubiquitination luciferase reporter, 2 h; 0 = plate control, 100 = twice control, blank-subtracted | Q00987 | signal enhancement, % at 5 µM | actives 0.11% (n = 210,000);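 active = signal enhancement of 30% or more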;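 also: luminescence tracks abundance of the self-degrading MDM2-luciferase fusion protein; higher signal means inhibition of MDM2 E3 ligase activity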
Target sequence (Q00987 whole entry, looked up, the tested form may be a part): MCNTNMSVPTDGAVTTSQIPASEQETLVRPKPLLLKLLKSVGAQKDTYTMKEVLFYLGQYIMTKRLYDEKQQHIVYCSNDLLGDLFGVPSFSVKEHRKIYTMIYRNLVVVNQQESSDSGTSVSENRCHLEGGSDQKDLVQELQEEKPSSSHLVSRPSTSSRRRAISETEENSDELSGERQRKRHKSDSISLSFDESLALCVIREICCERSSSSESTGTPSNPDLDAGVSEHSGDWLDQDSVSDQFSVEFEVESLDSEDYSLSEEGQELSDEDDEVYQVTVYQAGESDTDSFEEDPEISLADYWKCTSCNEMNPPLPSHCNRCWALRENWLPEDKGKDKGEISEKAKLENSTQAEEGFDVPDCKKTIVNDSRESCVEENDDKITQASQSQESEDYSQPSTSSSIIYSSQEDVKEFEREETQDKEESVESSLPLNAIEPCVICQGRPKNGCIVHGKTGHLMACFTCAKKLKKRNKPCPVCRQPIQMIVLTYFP
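Test system: stable mammalian line carrying autodegrading MDM2–luciferase fusion reporter; quantity: 2000 cells in each well; times: 4 h cell settling then 2 h compound exposure, 37 °C; detection: luminescence with SteadyLite reagent, 15 min at room temperature; evaluation: percent signal gain over controls, blank-subtracted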
Wee1 degr inh: human Wee1 degradation inhibition, primary screen; HeLa Luc-Wee1K328M stability, luciferase luminescence; 100% = proteasome inhibitor MG132 effect; P30291; reporter increase, % at 5 µM; actives 1.2% (n = 220,000);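 active = activation above the mean of all tested compounds plus 3 SD, set per screening run, cut at about 8.8% in these data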;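 also: cells exposed to compound for 20 h before luminescence read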
Pf gamet viab: inhibitors of late stage P. falciparum gametocyte viability | inhibition, % at 10.9 µM | actives 0.065% (n = 150,000) | P. falciparum stage V gametocytes, ATP luminescence, 24 h;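 active = inhibition above the mean plus 3 SD of compounds within the control limits, set per campaign, cut at about 38% in these data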
zVAD death inh: L929 zVAD cell death inhibition | actives 0.38% (n = 220,000) | L929 zVAD necroptosis rescue, ATP luminescence, 24 h; with zVAD 60 µM | viability rescue, % at 10 µM;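 active = activation, scaled between plate controls, above about 75%, limit read from the data; inactive = activation under that limit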
TNF death inh: inhibitors of TNF-alpha induced necroptosis in Jurkat FADD-/- cells | Jurkat FADD-/- TNF necroptosis rescue, ATP luminescence, 24 h; 0 = TNF only, 100 = no-TNF cells | activation (protection from cell death), % at 10 µM | actives 0.068% (n = 220,000);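 active = activation, meaning protection from cell death, of at least 50% relative to plate controls; inactive = activation below 50%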;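 also: necroptosis triggered by 40 ng/mL TNF-alpha added together with compound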
zVAD necrop conf: confirmed blocker of zVAD induced death in L929 cells | AID 463117 | activation (protection from necroptosis), % at 10 µM | L929 zVAD-induced necroptosis rescue, ATP luminescence, 24 h | shares compounds with zVAD death inh | actives 16% (n = 760);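 active = mean protection from necroptosis of at least 50% over duplicate tests; inactive = mean protection below 50%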
Numbers stand for hits.

`COc1ccc(/C=N/Nc2nc3ccccc3[nH]2)cc1OC` gave Mdm2 ligase inh inactive, Wee1 degr inh inactive, Pf gamet viab inactive, zVAD death inh 79, TNF death inh inactive and zVAD necrop conf inactive.
Screening Cc1[nH]n(-c2ccccc2)c(=O)c1/C=N/N(c1ccccc1)c1ccccc1 returned Mdm2 ligase inh inactive, Wee1 degr inh inactive, Pf gamet viab inactive, zVAD death inh inactive and TNF death inh inactive.
COCCCN(C(=O)Cc1ccc(Cl)c(Cl)c1)c1c(N)n(Cc2ccccc2)c(=O)[nH]c1=O was read as Wee1 degr inh inactive, Pf gamet viab inactive, zVAD death inh inactive and TNF death inh inactive.
For COc1ccc(OC)c(NC(=S)N2CCN(Cc3ccccc3)CC2)c1 the results were Mdm2 ligase inh inactive, Wee1 degr inh inactive, Pf gamet viab inactive, zVAD death inh inactive and TNF death inh inactive.
`O=C(NCCCN1CCCCC1)c1ccc2c(=O)n(CCc3ccccc3)c(=O)[nH]c2c1` gave Mdm2 ligase inh inactive, Wee1 degr inh inactive, zVAD death inh 80, TNF death inh inactive and zVAD necrop conf inactive.
For O=C(Nc1cccc(-c2nc3ccccc3s2)c1)c1ccc2c(c1)OCO2 the results were Mdm2 ligase inh inactive, Wee1 degr inh inactive, Pf gamet viab inactive, zVAD death inh inactive and TNF death inh inactive.
Screening COC(=O)c1ccc(NC(=O)c2cccc(C)c2[N+](=O)[O-])cc1 returned Mdm2 ligase inh inactive, Wee1 degr inh inactive, Pf gamet viab inactive, zVAD death inh 85, TNF death inh inactive and zVAD necrop conf inactive.
`Cc1[nH]n(-c2ccccc2)c(=O)c1C=NC1CCCCC1` gave Mdm2 ligase inh inactive, Wee1 degr inh inactive, Pf gamet viab inactive, zVAD death inh 75, TNF death inh inactive and zVAD necrop conf inactive.
For O=C(N/N=C\c1ccc(Cl)cc1)c1sccc1-n1cccc1 the results were Mdm2 ligase inh inactive, Wee1 degr inh inactive, Pf gamet viab inactive, zVAD death inh inactive and TNF death inh inactive.
For O=c1[nH]c2ccccc2c2ccccc12 the results were Mdm2 ligase inh inactive, Wee1 degr inh inactive, Pf gamet viab inactive, zVAD death inh 79, TNF death inh inactive and zVAD necrop conf inactive.
`COCCOC(=O)C1=C(C)NC(=O)NC1/C=C/c1ccccc1` (centres undefined) gave Mdm2 ligase inh inactive, Wee1 degr inh inactive, Pf gamet viab inactive, zVAD death inh inactive and TNF death inh inactive.
For NC(=O)c1ccc(-n2nnnc2SCc2ccccc2)cc1 the results were Mdm2 ligase inh inactive, Wee1 degr inh inactive, Pf gamet viab inactive, zVAD death inh inactive and TNF death inh inactive.
Screening O=C(Nc1ccc(N2CCN(C(=O)c3ccco3)CC2)cc1)c1ccco1 returned Mdm2 ligase inh inactive, Wee1 degr inh inactive, Pf gamet viab inactive, zVAD death inh inactive and TNF death inh inactive.
`CC(=O)c1c(C)[nH]c(C(=O)OCC(=O)Nc2ccc(Cl)c(S(=O)(=O)N(C)C)c2)c1C` gave Mdm2 ligase inh inactive, Wee1 degr inh inactive, Pf gamet viab inactive, zVAD death inh 80, TNF death inh inactive and zVAD necrop conf inactive.
Screening O=C(Nc1cccc2c1CCCC2)c1ccco1 returned Mdm2 ligase inh inactive, Wee1 degr inh inactive, zVAD death inh inactive and TNF death inh inactive.
Screening O=C(CCCN1C(=O)/C(=C/c2cccs2)SC1=S)NNC(=O)c1ccncc1 returned Mdm2 ligase inh inactive, Wee1 degr inh inactive, zVAD death inh inactive and TNF death inh inactive.
`Cc1[nH]n(-c2ccccc2)c(=O)c1C=NC1CCCCCC1` gave Mdm2 ligase inh inactive, Wee1 degr inh inactive, zVAD death inh 80, TNF death inh inactive and zVAD necrop conf inactive.
Screening Cc1c(Cl)cccc1NC(=O)COC(=O)c1c2c(nc3ccccc13)CCN(Cc1ccccc1)C2 returned Mdm2 ligase inh inactive, Wee1 degr inh inactive, Pf gamet viab inactive, zVAD death inh inactive and TNF death inh inactive.
Screening COc1cc(/C=N\Nc2nc3ccccc3[nH]2)cc(OC)c1OC returned Mdm2 ligase inh inactive, Wee1 degr inh inactive, zVAD death inh 81, TNF death inh inactive and zVAD necrop conf inactive.
CCCOc1ccc(NC(=O)CC2C(=O)N(Cc3ccccc3)C(=S)N2Cc2cccs2)cc1 (centres undefined) was read as Mdm2 ligase inh inactive, Wee1 degr inh inactive, Pf gamet viab inactive, zVAD death inh inactive and TNF death inh inactive.
`Cc1ccc(/C=N\Nc2nc3ccc(Cl)cc3[nH]2)o1` gave Mdm2 ligase inh inactive, Wee1 degr inh inactive, zVAD death inh 86, TNF death inh inactive and zVAD necrop conf 78.

Screens as filed in PubChem BioAssay.
